# Bioassay records: PubChem BioAssay, Sanford-Burnham Center for Chemical Genomics
# aDG glyco act – alpha-DG glycosylation activation | activation, % at 10 µM | Pro5-aDG cells, alpha-DG glycosylation AlphaScreen (IIH6); 0% Pro5, 100% B10-LARGE cell signal | 360,000 compounds, 0.22% hits;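 active means activation of at least 8% versus controls, or a plate z-score of at least 8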;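 further: Pro5 are CHO cells carrying HIG-tagged alpha-DG that lacks glycosylation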
# NR1D1 modulator – Rev-erb alpha (human) modulation. P20393. Rev-erbα–FITC-DNA binding, fluorescence polarization, 90 min. activity, % at 10 µM. 370,000 compounds, 0.79% hits. AID 1259318;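 active means activity above about 14%, limit read from the data; passing the limit was not always enough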;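 further: 0% = DMSO wells with 35 nM protein and 100% = DMSO wells with 750 nM protein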
# Target sequence (P20393 whole entry, looked up): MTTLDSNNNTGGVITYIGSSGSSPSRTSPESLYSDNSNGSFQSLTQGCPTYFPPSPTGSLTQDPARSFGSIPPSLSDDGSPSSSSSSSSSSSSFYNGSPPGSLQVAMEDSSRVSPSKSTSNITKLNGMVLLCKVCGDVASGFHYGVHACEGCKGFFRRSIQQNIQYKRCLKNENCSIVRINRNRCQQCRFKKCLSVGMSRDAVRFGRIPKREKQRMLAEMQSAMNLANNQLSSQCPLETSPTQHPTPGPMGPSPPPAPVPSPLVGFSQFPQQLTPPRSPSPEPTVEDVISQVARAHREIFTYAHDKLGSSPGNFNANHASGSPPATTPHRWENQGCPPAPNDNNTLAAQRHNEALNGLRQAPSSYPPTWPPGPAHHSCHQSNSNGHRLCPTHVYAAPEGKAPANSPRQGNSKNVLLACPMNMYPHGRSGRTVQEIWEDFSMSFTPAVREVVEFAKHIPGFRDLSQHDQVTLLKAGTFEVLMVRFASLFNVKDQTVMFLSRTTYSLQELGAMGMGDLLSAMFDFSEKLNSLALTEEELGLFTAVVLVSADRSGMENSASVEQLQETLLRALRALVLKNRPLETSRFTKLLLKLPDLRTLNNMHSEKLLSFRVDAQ
# HNF4A DNA FP – change in binding of human HNF4 alpha to DNA | HNF4a-FITC DNA binding, fluorescence polarization, 1 h | activity change, % at 10 µM | 360,000 compounds, 0.3% hits | AID 1224865; in the data active means activity change above about 30%, passing the limit was not always enough
# CSN deneddyl inh – CSN deneddylation inhibition. 360,000 compounds, 0.38% hits. Purified CSN, SCF-Nedd8-OG deneddylation, fluorescence polarization. inhibition, % at 12.5 µM. Q92905. AID 651999;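 active means pattern-corrected inhibition above about 35%, with an unprinted fluorescence ratio check between 0.5 and 1.5, limit read from the data, passing the limit was not always enough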;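 further: 0% = enzyme with substrate and 100% = substrate without enzyme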
#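 Detection – fluorescence polarization · System – HEK293T-derived human Csn5 enzyme · Controls – substrate-only high control, full reaction low control · Timing – 90 min, room temperature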
# * = called active by the depositor; x = no result given. Hits are enriched below; roughly 1.5% of the tested compounds scored in any of these assays.
SMILES,aDG glyco act,NR1D1 modulator,HNF4A DNA FP,CSN deneddyl inh
Cc1ccc(-c2c(C(=O)NC3CCCC3)oc(=O)c3ccccc23)cc1,x,5.8,x,x
COc1ccc(NC(=O)CN(C)S(=O)(=O)c2ccccc2)c([N+](=O)[O-])c1,-0.1,-0.9,39.4*,4.5
CS(=O)(=O)c1ccc2nc(NC(=O)C3=NN(c4ccccc4)C(=O)CC3)sc2c1,-0.2,2.1,1.7,-5.6
Cc1ccc(C(=O)Cn2c(=N)n(N)c3ccccc32)cc1,0.5,12.0,1.7,-0.9
CCN(CC)CCCNC(=O)CSc1nc2cccnc2n1C,x,-6.5,x,x
Cc1cccc(C(=O)Nc2nc3ncccn3c2-c2ccc(F)c(F)c2)c1,x,-3.4,x,x
Cc1ccccc1NC(=S)Nc1cccc2cnccc12,0.7,1.3,2.9,29.4
O=C(Nc1nc(-c2cccs2)c(-c2ccccc2)s1)c1ccco1,-0.1,1.2,2.0,5.3
CC(C)(C)CNC(=O)c1cccc2c1C(=O)c1ccc(N3CCCC3)cc1S2(=O)=O,-0.3,20.7,88.0,42.2*
O=C(NCCC1=CCCCC1)C1CCC(CNc2c(N3CCCC3)c(=O)c2=O)CC1 (stereo not drawn),0.0,6.5,28.7*,3.5
c1ccc2c(CN3CCOCC3)c3ccccc3c(CN3CCOCC3)c2c1,0.1,-0.7,31.8*,-3.8
O=C(CNc1cccc2ccccc12)N/N=C/c1ccc([N+](=O)[O-])o1,8.2*,-1.3,4.0,2.6
CCc1ccc(/C=C/C(=O)NC2=NCCS2)cc1,x,-0.9,x,x
CCOC(=O)Nc1cc2c(cc1[N+](=O)[O-])-c1ccccc1C2=O,0.7,-8.0,38.1*,6.6
Cc1ccc(NC(=O)[C@@H]2CC(=O)O[C@@H]2c2ccccc2)cc1C,x,-6.8,x,x
O=C(NCc1ccco1)c1cccc2c1C(=O)c1ccc(N3CCC(N4CCCCC4)CC3)cc1S2(=O)=O,0.0,-29.6,53.3,38.7*
COC(=O)[C@]12C[C@H](CC(=O)NCc3cccc(C(F)(F)F)c3)C(=O)N(Cc3ccc4c(c3)OCO4)C1=C[C@H](C(C)C)O[C@@H]2C1CC1,x,-5.4,x,x
CCn1c(O)c(/C=N/NC(=O)c2ccncc2)c(=O)n(CC)c1=S,-0.2,-0.6,77.7*,130.6
CCCN(C(=O)c1cc(-c2ccco2)nc2ccccc12)c1c(N)n(Cc2ccccc2)c(=O)[nH]c1=O,-0.2,-29.9,-9.0,10.6
CN1C(=O)c2cccc3c(Cl)ccc(c23)C1=O,-0.1,4.5,-5.6,-0.3
CCC1(CC)NC(=O)N(CC(=O)Nc2sc3c(c2C(N)=O)CCC3)C1=O,0.1,-20.9,3.4,40.9*
CC(=O)Oc1c(Br)cc(N(C(C)=O)S(=O)(=O)c2ccccc2)c2ccccc12,3.0*,0.3,-2.1,4.5
c1ccc(-c2cc(-c3nnc4sc(Cc5cccs5)nn34)[nH]n2)cc1,x,-9.2,x,x
O=C(O)c1ccc(-c2ccc(/C=c3/sc4nc5ccccc5n4c3=O)o2)cc1Cl,0.2,10.7,57.0*,106.7*
COC(=O)CSc1ncccc1-c1nc2ccccc2[nH]1,0.2,-4.8,0.6,1.0
SMILES,aDG glyco act,NR1D1 modulator,HNF4A DNA FP,CSN deneddyl inh
COC(=O)C[C@H]1CC[C@H]2[C@H](COc3ccc(NS(=O)(=O)c4cccc(F)c4)cc3C(=O)N2C)O1,x,0.7,x,x
COc1ccc(C2C(C#N)=C(C)NC3=C2C(=O)CC(C)(C)C3)cc1 (stereo not drawn),0.2,-0.4,1.4,102.5*
CCOC(=O)C1=C(c2ccccc2)NC(=O)NC1c1ccc(OC)cc1 (stereo not drawn),-0.1,1.4,-3.9,107.3*
CCN(CC)CCOC(=O)c1ccc(N/C=C(/C#N)c2nc(-c3ccc(OC)cc3)cs2)cc1,0.7,0.3,238.2,137.1*
CCOc1ccc(-n2c(SCC(=O)c3ccccc3Cl)nnc2-c2ccncc2)cc1,x,-1.7,x,x
COc1ccc(-c2cc(-c3nnc(SCC(=O)N4CCOCC4)n3N)[nH]n2)cc1,x,3.9,x,x
Nc1nc2c(c(=O)[nH]1)N(C=O)C(CNc1ccc(C(=O)N[C@@H](CCC(=O)O)C(=O)O)cc1)CN2 (stereo partly drawn),x,-6.7,x,x
CCOC(=O)Cc1csc(SCC(=O)Nc2sc3c(c2C(N)=O)CCC3)n1,-0.4,-18.6,-14.6,36.8*
COc1ccc2[nH]cc(CCNS(=O)(=O)c3ccccc3)c2c1,-0.2,2.3,0.1,60.0*
Cc1[nH]c2ccc(C(=O)N3CCN(c4ccccn4)CC3)cc2c1C,0.0,-4.1,103.1*,-4.5
Cc1ccc(-c2nc(NC(=O)CSc3nnc4scc(-c5ccccc5)n34)ns2)cc1,0.0,-0.4,-3.2,37.4*
C=CCOC(=O)N[C@H](c1ccc(-c2ccccc2)cc1)[C@H](C)/C=C/CC(=O)OC,x,-1.7,x,x
COc1ccc(OC)c(Nc2ncnc3ccccc23)c1,-0.1,-2.4,-1.3,0.4
Cn1cc(/C=C/c2cc[n+](C)cc2)c2cc(F)ccc21,-0.1,x,20.4,-73.7
Cc1ccc(/C=c2\sc3nc(-c4cccs4)nn3c2=O)o1,0.1,-2.0,0.5,44.0*
Cc1c(C(=O)N2CCN(Cc3ccc4c(c3)OCO4)CC2)sc2ncnc(N3CCN(c4ccccc4)CC3)c12,0.4,13.6,-3.5,0.6
COC(=O)[C@]12C[C@H](CC(=O)NCc3ccc(C)o3)C(=O)N(Cc3cccc4ccccc34)C1=C[C@H](C(C)(C)C)O[C@@H]2C,x,-0.4,x,x
O=C(CCc1ccccc1)N[C@H]1[C@H](OC(=O)c2ccco2)CCC[C@]12C(=O)N(Cc1ccccc1)c1ccccc12,x,2.0,x,x
N=c1n(CC(=O)c2ccc(Br)cc2)c2ccccc2n1Cc1ccccc1,9.1*,1.2,0.8,1.8
Cc1ccc(Cc2c(-c3ccc(C#N)cc3)nc3ccc(C)cn23)cc1,x,-4.6,x,x
CCn1cc(C=C2C(=O)c3ccccc3C2=O)c2ccccc21,0.1,14.5,36.4*,-25.9
Cc1cc(-c2csc(NC(=O)c3ccc(C#N)cc3)n2)c(C)n1Cc1ccco1,0.4,-11.6,6.1,40.6*
CC(C(=O)O)N1C(=O)/C(=C/c2cccn2C)SC1=S (stereo not drawn),-0.3,2.1,84.7*,47.6*
COCCN1C(=O)CCC1(C)C(=O)NC1CCCCC1 (stereo not drawn),-0.4,-1.7,-0.8,120.8*
Cc1ccc(C(=O)NCC(c2ccc(F)cc2)N2CCOCC2)cc1 (stereo not drawn),-0.1,-4.7,77.2*,0.0
SMILES,aDG glyco act,NR1D1 modulator,HNF4A DNA FP,CSN deneddyl inh
CN(C)C(=O)c1ccc(Oc2ccc(C(=O)N(C)C)cc2)cc1,-0.2,-2.2,36.9*,3.4
O=C(NCc1ccc(F)cc1)c1cccc2c1C(=O)c1ccc(N3CCC(N4CCCCC4)CC3)cc1S2(=O)=O,-0.3,0.2,56.0,44.8*
O=c1[nH]ncc2c3ccccc3n(Cc3cccc(Cl)c3)c12,0.7,-3.6,62.8*,22.5
CCOC(=O)C1=C(CSc2nc(-c3ccccc3)ccc2C#N)OC(N)=C(C#N)C1c1ccc(OC)cc1 (stereo not drawn),0.3,-2.8,39.3*,20.2
CCCOc1ccc(CSc2nc3ccccc3[nH]2)cc1,4.4*,2.5,-2.4,-0.2
CC(=O)Oc1cc(C(=O)OCC(=O)NC23CC4CC(CC(C4)C2)C3)cc(OC(C)=O)c1OC(C)=O,-0.3,-30.2,-16.4,41.2*
C(#CC1=CCCCC1)CNCc1ccccc1,x,9.2,x,x
